pKi: −log10 of the molar value. Active and inactive are the calls of the source.
Tests used:
Mus musculus [1] = assay: Antinociceptive activity in sc dosed mouse assessed as reaction time taken to jump or lick paw after 5 mins by hot plate test; assay type: functional
Procedure, shortened: (§1)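 Mice placed in a glass cylinder on a 55.0 °C hot plate. Two control latencies taken at least 10 min apart; normal latency 8–12 s. Jump or paw lick scored. Tested 5 min after s.c. injection, eight mice per dose. %MPE calculated against a 40 s maximum.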

Mus musculus [2] = assay: Effect on locomotory activity in sc dosed mouse assessed as change in spontaneous activity after 5 mins by photocell interruption readings; assay type: functional
Procedure, shortened: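 Mice placed in photocell activity cages 5 min after s.c. saline or analogue. Beam interruptions recorded over the next 10 min and expressed as photocell interruption counts.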

Mus musculus [3] = assay: Effect on rectal body temperature in sc dosed mouse assessed as change in temperature after 30 mins by inducible hypothermia test; assay type: functional; conditions: 0.5 h
Procedure, shortened: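 Rectal temperature measured in mice with a thermistor probe inserted 24 mm, read before and 30 min after s.c. saline or analogue. Change from pre-treatment value calculated for each mouse.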

Mus musculus [4] = assay: Antinociceptive activity in sc dosed mouse after 5 mins by tail flick test; assay type: functional
Procedure, shortened: (§2)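 Mice, tail-flick by the D'Amour–Smith method. Baseline latency 2–4 s, 10 s cutoff. Tested 5 min after s.c. injection. Response expressed as %MPE = (test−control)/(10−control)×100. 8–12 mice per dose, at least four doses per dose-response curve.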

Mus musculus [5] = assay: Inhibition of nicotine-induced antinociception in sc dosed mouse assessed as tail withdrawal latency after 5 mins by tail flick test; assay type: functional
[6] = biological target: Neuronal acetylcholine receptor; alpha4/beta2 (Rattus norvegicus, UniProt P09483+P12390); assay: Displacement of [3H]epibatidine from alpha4beta2 nAChR in rat cerebral cortex after 4 hrs by scintillation counting; assay type: tissue-based
Procedure, shortened: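 Rat cerebral cortex homogenate (3 mg wet weight, washed three times) in 50 mM Tris pH 7.4 with NaCl, KCl, CaCl2, MgCl2. 4 h at room temperature. Filtration onto polyethylenimine-soaked GF/B, scintillation counting. Ki from IC50 by Cheng-Prusoff.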

Mus musculus [7] = assay: Inhibition of nicotine-induced antinociception in mouse assessed as reaction time taken to jump or lick paw at 100 ug/kg after 5 mins by hot plate test; assay type: functional
[8] = biological target: Neuronal acetylcholine receptor subunit alpha-7 (Rattus norvegicus, UniProt Q05941); assay: Displacement of [3H]iodo-MLA from alpha7 nAChR in rat cerebral cortex after 2 hrs by scintillation counting; assay type: tissue-based
Procedure, shortened: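 Washed rat cerebral cortex homogenate (3 mg wet weight) in Tris pH 7.4 buffer with salts. 2 h on ice. Nonspecific binding defined with 300 µM (−)-nicotine. Filtered onto BSA-soaked GF/B, then microplate scintillation counting.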

Mus musculus [9] = assay: Inhibition of nicotine-induced antinociception in sc dosed mouse assessed as reaction time taken to jump or lick paw after 5 mins by hot plate test; assay type: functional
Mus musculus [10] = assay: Antinociceptive activity in mouse at 2 mg/kg, sc after 5 mins by tail flick test; assay type: functional; conditions: route subcutaneous; procedure, shortened: as §2
Mus musculus [11] = assay: Antinociceptive activity in mouse assessed as reaction time taken to jump or lick paw at 2 mg/kg, sc after 5 mins by hot plate test; assay type: functional; conditions: route subcutaneous; procedure, shortened: as §1
Mus musculus [12] = assay: Inhibition of nicotine-induced antinociception in mouse assessed as reaction time taken to jump or lick paw at 200 ug/kg after 5 mins by hot plate test; assay type: functional
Rattus norvegicus = species on record: Rattus norvegicus; assay: Selectivity ratio of Ki for rat alpha7 nAChR to Ki for rat alpha4beta2 nAChR
Mus musculus [13] = assay: Inhibition of nicotine-induced antinociception in mouse assessed as reaction time taken to jump or lick paw at 10000 ug/kg after 5 mins by hot plate test; assay type: functional
Mus musculus [14] = assay: Inhibition of nicotine-induced antinociception in mouse assessed as reaction time taken to jump or lick paw at 50 ug/kg after 5 mins by hot plate test; assay type: functional
[15] = Mus musculus, Tail, sc, 5 min, read-out: ED50

Chain of Neuronal acetylcholine receptor; alpha4/beta2 (P09483 whole entry): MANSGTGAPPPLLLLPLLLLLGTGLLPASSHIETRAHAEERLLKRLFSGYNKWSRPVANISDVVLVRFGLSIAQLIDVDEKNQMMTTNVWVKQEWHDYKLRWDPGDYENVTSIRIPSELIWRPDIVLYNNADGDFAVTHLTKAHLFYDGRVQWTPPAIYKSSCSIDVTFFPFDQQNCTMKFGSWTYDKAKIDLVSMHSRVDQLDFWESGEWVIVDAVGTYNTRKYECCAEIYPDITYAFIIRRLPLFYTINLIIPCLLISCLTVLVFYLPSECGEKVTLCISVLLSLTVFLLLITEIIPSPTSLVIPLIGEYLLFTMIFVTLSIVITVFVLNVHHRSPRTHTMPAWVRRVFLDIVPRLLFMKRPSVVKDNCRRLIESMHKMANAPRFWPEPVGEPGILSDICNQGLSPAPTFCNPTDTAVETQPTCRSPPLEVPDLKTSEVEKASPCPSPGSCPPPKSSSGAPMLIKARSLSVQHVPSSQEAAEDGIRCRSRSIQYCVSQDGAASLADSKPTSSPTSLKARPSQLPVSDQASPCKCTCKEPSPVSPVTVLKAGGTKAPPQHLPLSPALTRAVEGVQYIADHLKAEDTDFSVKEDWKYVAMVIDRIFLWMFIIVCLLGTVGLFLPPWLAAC
Chain of Neuronal acetylcholine receptor; alpha4/beta2 (P12390 whole entry): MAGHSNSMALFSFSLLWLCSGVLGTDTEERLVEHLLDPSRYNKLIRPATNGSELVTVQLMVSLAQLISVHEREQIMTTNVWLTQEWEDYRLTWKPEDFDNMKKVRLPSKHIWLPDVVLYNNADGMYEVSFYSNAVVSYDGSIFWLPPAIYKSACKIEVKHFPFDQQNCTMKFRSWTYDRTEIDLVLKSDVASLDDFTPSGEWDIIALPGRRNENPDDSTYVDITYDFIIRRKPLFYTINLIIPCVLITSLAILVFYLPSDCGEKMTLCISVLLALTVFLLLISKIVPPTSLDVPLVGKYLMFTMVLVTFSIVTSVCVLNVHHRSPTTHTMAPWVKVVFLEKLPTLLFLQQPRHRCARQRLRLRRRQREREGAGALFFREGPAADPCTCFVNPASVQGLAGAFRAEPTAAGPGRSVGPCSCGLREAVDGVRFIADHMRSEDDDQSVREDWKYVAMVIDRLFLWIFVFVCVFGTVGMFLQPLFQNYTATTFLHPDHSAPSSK
Chain of Neuronal acetylcholine receptor subunit alpha-7 (Q05941 whole entry): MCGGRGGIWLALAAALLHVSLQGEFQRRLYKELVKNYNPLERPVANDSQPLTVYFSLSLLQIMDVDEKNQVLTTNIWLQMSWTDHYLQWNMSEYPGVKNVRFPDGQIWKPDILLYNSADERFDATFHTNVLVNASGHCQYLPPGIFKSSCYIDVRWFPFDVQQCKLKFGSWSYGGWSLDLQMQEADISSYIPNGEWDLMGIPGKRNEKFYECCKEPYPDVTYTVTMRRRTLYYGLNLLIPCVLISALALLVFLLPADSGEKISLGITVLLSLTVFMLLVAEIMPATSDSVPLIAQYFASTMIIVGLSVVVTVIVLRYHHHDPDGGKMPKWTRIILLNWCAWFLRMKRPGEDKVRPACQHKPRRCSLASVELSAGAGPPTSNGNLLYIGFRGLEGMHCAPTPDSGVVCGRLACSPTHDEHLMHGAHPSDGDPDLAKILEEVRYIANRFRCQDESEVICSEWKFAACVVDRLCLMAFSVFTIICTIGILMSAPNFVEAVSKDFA

| Compound | ED50 (Mus musculus [1]) | ED50 (Mus musculus [2]) | ED50 (Mus musculus [3]) | ED50 (Mus musculus [4]; [15]) | AD50 (Mus musculus [5]) | pKi [6] | inhibition in vivo at 0.1 mg/kg (Mus musculus [7]) | pKi [8] | AD50 (Mus musculus [9]) | Activity (Mus musculus [10]) | Activity (Mus musculus [11]) | inhibition in vivo at 0.2 mg/kg (Mus musculus [12]) | Activity (Mus musculus [1]) | Activity (Mus musculus [4]) | Ratio Ki (Rattus norvegicus) | inhibition in vivo at 10 mg/kg (Mus musculus [13]) | ED50 (Mus musculus [4]) | inhibition in vivo at 0.05 mg/kg (Mus musculus [14]) |
| --- | --- | --- | --- | --- | --- | --- | --- | --- | --- | --- | --- | --- | --- | --- | --- | --- | --- | --- |
| Clc1ccc([C@@H]2C[C@H]3CC[C@@H]2N3)cn1 (stereo in doubt; (+)-1) [(+)-EPIBATIDINE] | 0.004 mg/kg | 0.001 mg/kg | 0.004 mg/kg | 0.0061 mg/kg |  |  |  |  |  |  |  |  |  |  |  |  |  |  |
| Nc1ccc(-c2cc([C@H]3C[C@@H]4CC[C@H]3N4)cnc2Cl)cc1 | 4.5 mg/kg | 0.52 mg/kg | 1.1 mg/kg | 5 mg/kg | 0.006 mg/kg | 10.47 | 0% | 6.63 |  |  |  |  |  |  |  |  |  |  |
| COc1cccc(-c2cc([C@H]3C[C@@H]4CC[C@H]3N4)cnc2Cl)c1 | 0.8 mg/kg | 0.2 mg/kg | 0.7 mg/kg | 0.7 mg/kg | 0.029 mg/kg | 10.72 | 0% | 6.25 |  |  |  |  |  |  |  |  |  |  |
| CN1CCC[C@H]1c1cccnc1 [NICOTINE] | 0.65 mg/kg | 0.5 mg/kg | 1 mg/kg | 1.3 mg/kg |  |  |  |  |  |  |  |  |  |  |  |  |  |  |
| CN(C)c1cccc(-c2cc([C@H]3C[C@@H]4CC[C@H]3N4)cnc2Cl)c1 |  |  | 3.3 mg/kg |  | 0.02 mg/kg | 11.05 |  | 5.96 | 0.56 mg/kg | 0% | 0% |  |  |  |  |  |  |  |
| Clc1ncc([C@H]2C[C@@H]3CC[C@H]2N3)cc1-c1cccc(Br)c1 | 2.2 mg/kg | 0.11 mg/kg | 0.67 mg/kg | 0.54 mg/kg | 0.01 mg/kg | 10.80 |  | 7.07 | 0.22 mg/kg |  |  |  |  |  |  |  |  |  |
| Clc1ccc(-c2cc([C@H]3C[C@@H]4CC[C@H]3N4)cnc2Cl)cc1 | 2 mg/kg | 0.53 mg/kg | 0.89 mg/kg | 2.6 mg/kg | 0.001 mg/kg | 10.41 | 10% | 6.68 |  |  |  |  |  |  |  |  |  |  |
| O=[N+]([O-])c1cccc(-c2cc([C@H]3C[C@@H]4CC[C@H]3N4)cnc2Cl)c1 | 3.2 mg/kg | 0.9 mg/kg | 1.4 mg/kg | 4.6 mg/kg | 0.00025 mg/kg | 11.10 |  | 6.64 | 0.18 mg/kg |  |  |  |  |  |  |  |  |  |
| COc1ccc(-c2cc([C@H]3C[C@@H]4CC[C@H]3N4)cnc2Cl)cc1 | 1.1 mg/kg | 0.43 mg/kg | 0.79 mg/kg | 2.36 mg/kg | 0.01 mg/kg | 10.66 |  | 6.76 |  |  |  | 10% |  |  |  |  |  |  |
| Nc1cccc(-c2cc([C@H]3C[C@@H]4CC[C@H]3N4)cnc2Cl)c1 | 0.3 mg/kg | 0.03 mg/kg | 0.31 mg/kg | 0.34 mg/kg | 0.00014 mg/kg | 10.77 |  | 6.59 | 0.026 mg/kg |  |  |  |  |  |  |  |  |  |
| c1cnc2cc3c(cc2n1)[C@@H]1CNC[C@H]3C1 |  |  |  |  |  |  |  |  |  |  |  |  | inactive | inactive |  |  |  |  |
| Clc1cccc(-c2cc([C@H]3C[C@@H]4CC[C@H]3N4)cnc2Cl)c1 | 4.2 mg/kg | 0.06 mg/kg | 0.38 mg/kg | 3.4 mg/kg | 0.0022 mg/kg | 10.89 |  | 7.52 | 0.08 mg/kg |  |  |  |  |  | 2000 |  |  |  |
| Clc1ncc([C@H]2C[C@@H]3CC[C@H]2N3)cc1-c1ccccc1 | 1 mg/kg | 0.35 mg/kg | 0.4 mg/kg | 0.7 mg/kg | 0.28 mg/kg | 10.68 |  | 6.59 |  |  |  |  |  |  |  | 30% |  |  |
| Clc1ccc([C@@H]2C[C@H]3CC[C@@H]2N3)cn1 (stereo in doubt; (-)-1) [(+)-EPIBATIDINE] |  |  |  |  |  |  |  |  |  |  |  |  |  |  |  |  | 0.0066 mg/kg |  |
| Fc1ccc(-c2cc([C@H]3C[C@@H]4CC[C@H]3N4)cnc2Cl)cc1 | 1.27 mg/kg | 0.33 mg/kg | 0.33 mg/kg | 2.48 mg/kg | 0.0005 mg/kg | 10.77 | 30% | 6.51 |  |  |  |  |  |  |  |  |  |  |
| Fc1cccc(-c2cc([C@H]3C[C@@H]4CC[C@H]3N4)cnc2Cl)c1 | 0.43 mg/kg | 0.07 mg/kg | 0.19 mg/kg | 1 mg/kg | 0.0039 mg/kg | 10.92 |  | 6.60 | 0.086 mg/kg |  |  |  |  |  |  |  |  |  |
| O=[N+]([O-])c1ccc(-c2cc([C@H]3C[C@@H]4CC[C@H]3N4)cnc2Cl)cc1 | 0.38 mg/kg | 0.24 mg/kg | 0.23 mg/kg | 0.46 mg/kg | 0.007 mg/kg | 10.82 |  | 6.60 |  |  |  |  |  |  |  |  |  | 17% |

From ChEMBL document CHEMBL1154863 (J Nat Prod, 2010)
